Screens: PubChem BioAssay, Sanford-Burnham Center for Chemical Genomics
DNMT1 block: inhibitors of human DNMT1; P26358; DNMT1 molecular beacon, Hinp1I cleavage, fluorescence; inhibition (reported as % activation of signal), % at 10 µM; 360,000 tested, 0.83% active; AID 588458; in the data active = inhibition above about 50%
SUMO1 PPI mod: SUMO1-SIM interaction modulation | SUMO1 binding to a labelled peptide, TR-FRET, 1 h | P63165 | AID 602429 | inhibition, % at 20 µM | 360,000 tested, 0.33% active; in the data active = inhibition above about 37%
STEP block: STEP (human) phosphatase inhibition; P54829; recombinant STEP, OMFP fluorogenic substrate, fluorescence; inhibition, % at 20 µM; 360,000 tested, 0.25% active;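 active = inhibition at 20 µM, scaled per plate between control wells, above about 37%, limit read from the data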;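 also: 0% = DMSO with enzyme and substrate and 100% = substrate only without enzyme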
Target sequence (P54829 whole entry, looked up): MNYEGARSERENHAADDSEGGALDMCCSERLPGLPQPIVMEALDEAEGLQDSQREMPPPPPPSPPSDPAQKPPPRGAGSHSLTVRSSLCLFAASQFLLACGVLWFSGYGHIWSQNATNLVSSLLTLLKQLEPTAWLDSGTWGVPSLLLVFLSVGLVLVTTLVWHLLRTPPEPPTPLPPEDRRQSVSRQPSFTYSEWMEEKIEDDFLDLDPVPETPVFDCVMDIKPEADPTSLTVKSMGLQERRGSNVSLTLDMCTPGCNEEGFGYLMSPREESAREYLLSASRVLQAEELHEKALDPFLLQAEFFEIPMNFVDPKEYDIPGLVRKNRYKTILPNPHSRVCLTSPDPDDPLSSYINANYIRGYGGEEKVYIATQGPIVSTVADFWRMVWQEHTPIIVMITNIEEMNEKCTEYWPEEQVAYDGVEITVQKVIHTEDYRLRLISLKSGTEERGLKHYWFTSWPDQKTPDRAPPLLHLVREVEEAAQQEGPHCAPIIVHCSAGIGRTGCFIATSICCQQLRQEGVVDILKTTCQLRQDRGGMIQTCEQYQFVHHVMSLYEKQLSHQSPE
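System: STEP (striatal-enriched tyrosine phosphatase) enzyme, cell-free; medium: Bis-Tris pH 6.0 buffer with DTT, detergent; dosing: 20 µM, 1% DMSO; times: reaction 20 min, ambient temperature; detection: fluorescence, 480/540 nm; read-out basis: normalized % inhibition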
HKDC1 inh: inhibitors of human hexokinase HKDC1; recombinant HKDC1, G6PDH/diaphorase resazurin coupled fluorescence; 340,000 tested, 0.16% active; inhibition, % at 20 µM;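 active = inhibition above about 35% when tested at 20 µM, limit read from the data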;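 also: plate controls were DMSO wells with enzyme for no effect and DMSO wells lacking enzyme for full effect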
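Test system: recombinant HKDC1 (HK5) hexokinase enzyme, produced in-house; Amount: enzyme 5 µg/mL final; Buffer or medium: Tris pH 8.0 buffer with MgCl2, Tween-20, BSA, BME; Reagent: glucose and ATP substrates; Doses: 20 µM test compound, 1% DMSO; Incubation: 90 min reaction incubation at room temperature, dark; Detection: resorufin fluorescence at 613 nm.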
LMPTP inh: blocks human LMPTP phosphatase; P24666; recombinant LMPTP-A, OMFP fluorogenic substrate, fluorescence intensity; inhibition, % at 20 µM; 360,000 tested, 0.22% active;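 active = compounds that cut the enzyme signal by at least half of the control window in the single-dose screen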;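 also: plate controls were DMSO wells with enzyme plus substrate for no effect and substrate without enzyme for full effect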
Target sequence (P24666 whole entry, looked up): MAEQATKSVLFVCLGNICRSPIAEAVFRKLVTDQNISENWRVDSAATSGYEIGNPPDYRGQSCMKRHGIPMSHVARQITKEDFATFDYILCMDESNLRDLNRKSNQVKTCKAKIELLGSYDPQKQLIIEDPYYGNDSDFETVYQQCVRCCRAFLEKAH
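material = LMPTP-A | quantity = 0.625 nM enzyme | reagent = OMFP substrate, 400 µM final | buffer or medium = Bis-Tris pH 6.0, DTT, detergent | detection = endpoint fluorescence intensity from OMFP dephosphorylation | dosing = single 20 µM dose | read-out basis = % inhibition relative to no-enzyme and uninhibited control wells | control set = no-enzyme and uninhibited controls | timing = 50 min at room temperature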
Scp-1 inhibitor: Scp-1 (human) phosphatase inhibition. Recombinant Scp1, phosphopeptide, malachite green phosphate absorbance. 340,000 tested, 0.88% active. Q9GZU7. inhibition, % at 20 µM;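 active = inhibition above about 50% at 20 µM, limit read from the data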;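 also: plate controls were DMSO wells with enzyme for no effect and wells lacking enzyme for full effect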
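Times: enzyme reaction 45 min at room temperature, colour 5 min, stabilisation 30 min. Material: SCP-1 catalytic fragment, aa 76-261. Medium: Acidic Tris acetate buffer with magnesium and detergent. Signal: colorimetric free-phosphate detection, absorbance 630 nm. Read-out basis: % inhibition of SCP-1 phosphate liberation. Reagent: Phosphorylated 17-residue peptide substrate.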
DNMT1 interf DR: shows spectral interference in the DNMT1 beacon assay | shares compounds with DNMT1 block | molecular beacon fluorescence, spectral interference counter-screen | IC50, µM | 200 tested, under 10 active; call rule not given here
DNMT1 inh conf: confirmation of human DNMT1 inhibitors; shares compounds with DNMT1 block; DNMT1 molecular beacon HinP1I cleavage, fluorescence; inhibition, % at 10 µM; 2,300 tested, 8% active;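 active = average inhibition of at least 30% in the single-concentration confirmation test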
DNMT1 interf: shows spectral interference in the DNMT1 beacon assay. AID 602387. DNMT1 molecular beacon spectral interference counterscreen, fluorescence 485/520. shares compounds with DNMT1 block. 2,300 tested, 1% active. activation (fluorescence interference), % at 10 µM;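 active = activation of at least 30% at 10 µM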;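 also: DNMT1 catalytic domain with a HinP1I cleavage step and a FAM/dabcyl DNA beacon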
* hit, by the source's call; x = no result shown; ! = a repeat was not active. Shown are actives, neighbours in structure and some others; about 1.8% of the full set was active somewhere.

SMILES	DNMT1 block	SUMO1 PPI mod	STEP block	HKDC1 inh	LMPTP inh	Scp-1 inhibitor	DNMT1 inh conf	DNMT1 interf	others
CCOC(=O)c1c(C)[nH]c(C(=O)OCC(=O)Nc2cc(Cl)ccc2OC)c1C	22.5	-2.4	-0.1	-9.0	-2.5	-2.2	x	x
Cc1cc2c(c(=O)n1Cc1cccnc1)C(Cc1ccccc1)C(C#N)=C(N)O2 (stereo not drawn)	56.1*	-5.8	1.6	-10.8	2.0	1.0	-0.9	2.7
O=C(O)c1cc(S(=O)(=O)O)ccc1O	1.8	1.2	-2.0	-1.8	-1.6	-11.9	x	x
CC1(C)C[C@H](O)[C@]2(CO)[C@H](O)C[C@]3(C)C(=CCC4[C@@]5(C)CC[C@H](O)C(C)(C)C5CC[C@]43C)[C@@H]2C1 (stereo partly drawn)	71.0*	3.4	0.4	-3.4	0.1	-3.0	2.0	-5.4
CN(c1ccccc1)c1ccc(/C=C(/CCC(=O)O)c2nc3ccccc3s2)cc1[N+](=O)[O-]	84.7*	39.0*	4.0	15.9	1.3	-12.4	27.5	-3.3	DNMT1 interf DR=>99
O=C(CSc1nc2c(cnn2-c2ccccc2)c(=O)[nH]1)c1ccc(Cl)cc1	86.2*	4.6	0.9	-11.2	-1.3	-4.0	30.9*	3.8	DNMT1 interf DR=>99
COc1cc(NC(=S)N2CCN(CCO)CC2)c(OC)cc1Cl	-4.3	0.7	3.4	-11.9	-1.6	-3.7	x	x
Cc1cc2cc(CNS(=O)(=O)c3ccccc3)ccc2n1C	25.9	-26.4	1.3	5.1	31.9	-5.8	x	x
CCCCCC(=O)Nc1nc(C)c(-c2csc(Nc3cc(OC)ccc3OC)n2)s1	-38.1	-1.1	0.7	-3.5	2.2	4.0	x	x
Fc1ccccc1CN1CCC(Cc2ccccc2)CC1	70.5*	-0.2	0.0	-3.9	-2.0	5.5	4.5	5.4
O=C(COC(=O)C1(c2cccc(F)c2)CCCC1)NCc1ccc2c(c1)OCO2	-6.2	-0.9	3.0	5.1	0.0	-7.1	x	x
Cc1cccc(C)c1OCC(=O)N=Nc1c(O)[nH]c2ccc(Br)cc12	38.7	-9.4	1.3	-3.6	1.9	-0.3	x	x
CCN1C(=O)/C(=C2\SC(=S)N(CCCOC)C2=O)c2ccccc21	3.3	-1.2	1.3	-4.7	1.9	-5.6	x	x
CSc1ccccc1C(=O)N1CCc2ccc(NC(=O)c3ccccn3)cc2C1	1.3	2.8	0.9	x	-1.0	x	x	x
O=C(COC(=O)CCc1ccc(S(=O)(=O)N2CCOCC2)cc1)NCc1ccc(Cl)cc1	-0.8	0.6	-0.2	-9.6	1.2	-10.7	x	x
CCN1CCc2nc(NC(=O)C(c3ccccc3)c3ccccc3)sc2C1	62.6*	-16.2	0.0	1.3	1.9	3.6	1.2	3.6
O=C(O)C1C=CCC(C(=O)O)C1 (stereo not drawn)	97.9*	-2.1	-1.8	x	-0.5	x	2.9	5.0
COc1ccccc1CNC(=O)COC(=O)c1cc(-c2ccco2)nc2ccccc12	99.8*	13.4	23.4	24.7	43.1	82.5*	27.5	2.0	DNMT1 interf DR=>99
O=S(=O)(Nc1ccc(-c2ccc(N3CCOCC3)nn2)cc1)c1ccc(Cl)c(Cl)c1	83.3*	-12.2	3.6	2.7	3.5	-0.7	4.6	5.1
N/C(CSc1ccc(Cl)cc1)=N\S(=O)(=O)c1ccc(Cl)cc1	73.1*	3.7	-2.6	-0.5	1.4	-13.3	5.8	3.0
CCn1c(CNC(=O)c2ccccc2F)nnc1SCC(=O)Nc1nncs1	2.4	0.0	-1.9	-0.6	0.3	-0.8	x	x
Cc1ccc(CNc2ccc3nnc(-c4ccccc4)n3n2)cc1	73.7*	17.1	0.1	14.3	3.6	-0.2	4.1	-0.4
O=C1NC(=Nc2ccc3ccccc3c2)S/C1=C/c1ccco1	67.2*	2.6	0.2	-2.9	25.6	18.2	3.2	-2.4
CN=c1scc(-c2ccccc2F)n1/N=C(\C)c1cccnc1	-6.3	-8.1	1.9	-4.9	1.3	-1.4	x	x
COc1ccc(/C=C(\C#N)c2nc3ccc(C)cc3[nH]2)cc1Oc1ccc(C(F)(F)F)cc1[N+](=O)[O-]	51.7*	-2.8	-1.2	-4.0	-1.5	-17.2	4.6	-4.5
SMILES	DNMT1 block	SUMO1 PPI mod	STEP block	HKDC1 inh	LMPTP inh	Scp-1 inhibitor	DNMT1 inh conf	DNMT1 interf	others
O=C(NN1C(=O)C2CC=C(Cl)CC2C1=O)c1ccncc1 (stereo not drawn)	58.3*	9.0	4.2	14.3	-1.9	15.6	1.4	1.4
O=C(COC(=O)c1ccc(Cl)c(S(=O)(=O)N2CCCCCC2)c1)NCc1ccccc1	0.1	-0.7	0.0	x	2.0	x	x	x
C=CCN(C(=O)c1csnn1)C(C(=O)NCc1ccc(F)cc1)c1ccccc1F (stereo not drawn)	54.1*	-5.5	0.7	2.3	-1.2	-9.6	1.9	4.9
COc1ccc(NC(=O)CCC(=O)Nc2nnc(CC(C)C)s2)cc1Cl	-0.1	0.9	3.4	-2.9	-0.1	-4.0	x	x
Cc1ccc(C(=O)Nc2cccc(C(F)(F)F)c2)cc1NC(=O)c1nccn1C	56.2*!	4.5	1.0	-2.0	4.2	-3.8	0.2	5.4
NS(=O)(=O)c1ccc(NC(=O)c2cccc(N3C(=O)c4ccccc4C3=O)c2)cc1	54.9*	93.6*	37.8	17.3	38.3	6.2	7.5	2.1
COc1ccc(S(=O)(=O)NCc2ccc3c(c2)cc(C)n3C)cc1	59.2*	-20.1	2.5	-1.1	36.0	-6.5	0.4	14.6
O=C(Cc1ccc(Br)cc1)Nc1ccc(S(=O)(=O)Nc2ncccn2)cc1	0.0	2.2	-1.5	-6.3	-0.3	-9.5	x	x
Cc1ccccc1NC(=O)COC(=O)/C=C/c1cn(-c2ccccc2)nc1-c1cccnc1	51.7*	1.0	4.7	15.8	0.5	3.8	0.8	-3.7
Cc1ccc(S(=O)(=O)NCCCCCC(=O)NC(C)(C)CO)cc1	0.2	1.7	-0.3	-4.5	-1.8	-3.0	x	x
COc1ccc(O)c(C(c2c(C)[nH][nH]c2=O)c2c(C)[nH][nH]c2=O)c1	53.3*	43.0*	1.9	-7.9	9.4	0.7	0.8	-2.0
Cc1cc(NC(=O)Cc2cccs2)no1	111.2*	7.8	8.9	8.3	55.0*	83.6*	2.5	-6.0
